Test results from the EternaBench riboswitch data.

Test system: MS2 coat protein
Experiment: apparent Kd, MS2 coat protein; higher = weaker binding; RNA-MaP array; FMN 200 µM where present
Procedure, shortened: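 Stalled E. coli RNA polymerase produced the designs on Illumina sequencing-chip clusters. SNAP-549-labelled MS2 coat protein was added from 0.7 or 1.5 nM, doubling to 3 µM, without and then with constant ligand, in 100 mM Tris-HCl pH 7.5, 80 mM KCl, 4 mM MgCl2, BSA, DTT, yeast tRNA and Tween-20. The apparent Kd is the median of filtered per-cluster fits of green signal normalised to red-channel RNA signal and control-cluster median Fmax.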

[1] = designed as: OFF switch for flavin mononucleotide, no ligand
[2] = ligand present: flavin mononucleotide, designed as: OFF switch for flavin mononucleotide
[3] = designed as: ON switch for flavin mononucleotide, no ligand
[4] = ligand present: flavin mononucleotide, designed as: ON switch for flavin mononucleotide

Sequence	apparent Kd [1]	apparent Kd [2]	apparent Kd [3]	apparent Kd [4]
AUUACCAGAGGAUAUGCGAGGGUGUACCUCCCACAGCGAAAACAUGAGGAUCACCCAUGUAGAAGGCUGAACAU	56.7 nM	46.3 nM		
AGAAACCGAGGAUAUACAUGAGGAUCACCCAUGUCAAGCGGCAUCUACCGAACCUUCUGUAGAAGGCGGAAAAC	19.9 nM	22.9 nM		
AACGAGCAGUAGAAGGCGUGUCUACGGACAUGAGGAUCACCCAUGUUGUGACUCCGAAAGGAGCGCGAGGAUAUACUGCUCAAA			10.3 nM	6.57 nM
UAUAUAUAGUAAGGAUAUGUAAUUAUUUUACAAACAGAAGGUACUGACAUGAGGAUCACCCAUGUUUUAGUGUGGGCAUGUAGA	47.3 nM	54.4 nM		
AAAAAACAUGAGGAUCACCCAUGUGAGGAUAUCUGUAUCCAAAAGGAAGUGUAGGAUCAGAGAAGGCACUAGGA	68.1 nM	123 nM		
UGUGACAUGAGGAUCACCCAUGUAGAGGAUAUAGAGAUGAUGUUAGAGAAGAAUGUGUAGUAAGACUAGAAGGCUAUGUGUGUA	32.8 nM	28.2 nM		
UCCUUGUCCUGAGGAUAUCCGCGGUUCCCAAAAGGAGAAGGCAGGACAUGAGGAUCACCCAUGUACCCAGAAAACGUGCAGAUU	9.95 nM	46.8 nM		
UGAUAGGACAGAGGAUAUACGUGCUGGAGAUACUAGCAAAGUAUCUUGACAUGAGGAUCACCCAUGUAGAAGGCUGUCCUAUCU	16.9 nM	89.2 nM		
UGUCUAUAUGAAGGAUAUCUAAGCAUAAACCGUAGAGAAGGUCAAUAGUACAUGAGGAUCACCCAUGUUAGAAUUGAAGGGUUU	17.6 nM	23.2 nM		
UCCGUGGCAUCUCGCGCAUGUCUACAUGAGGAUCACCCAUGUCAGGAUAUACGGAUUGUCGUUCUGUAGAAGGGACAAGGGCUG	131 nM	108 nM		
AGUGUCAUCGAGAAGGCCUCAACAUGAGGAUCACCCAUGUUGCAAAAUGGGAGGAUAUCGCGCGUUCUAAAACGUUUCGUAGCA			54.1 nM	18 nM
CAGAAGUCAGGAUAUCCAUGGCGGCACUUGCGUGGUGGCGUGGAGAAGGGACAUGAGGAUCACCCAUGUAAAGG	171 nM	237 nM		
UGGGAACGAGGAUAUCGAUGGUGGAACAUGAGGAUCACCCAUGUAUGAGAUAGUGUAGGGCGAGAAGGCGUUAAGU	94.8 nM	66.5 nM		
AGCAGAACGUCAGGAUAUGUGGGUACUUUAGUCACAUGAGGAUCACCCAUGUAGGACUGCGAUCAACAGAAGGGACAAUUAGCA			279 nM	16.2 nM
AAAUAGCUUGAGGAUAUUGGAUUGGAUUCAGUGCGAGAAGGCAAGACAUGAGGAUCACCCAUGUUGUGUUGGGA	47.2 nM	90 nM		
AACCGCGACCGGCCUGGCACGUCGAGAAGGGUACGUGACCUGCUUUACAUGAGGAUCACCCAUGUACAGGAUAUCGAAUAGCCG	5.97 nM	8.4 nM		
UAUUUGCAAGGAUAUGAUUUAAGUAACAUGAGGAUCACCCAUGUUUUUCCGUUGUUAUGUUCAGAAGGUGCGUGAU	58.6 nM	74.9 nM		
AUUAUUUUCGAAGGAUAUGGAUACAUGAGGAUCACCCAUGUAUAAAAUGUGAUCAAUUAUAUGAUCCAGAAGGUCGUUGUUUAU	80.8 nM	257 nM		
CUAUUUAAGCAGAAGGCGUGGGAAAGAUUUACACGAGGAUAUGCGAUAACGGCGUAUGACAUGAGGAUCACCCAUGUACGUGCG			7.22 nM	4.47 nM
CUGAGCUGAGGAUAUACAUGAGGAUCACCCAUGUGAAGUAGCUUGCGUACAGGCAGAUGUAGAAGGCAGUUCGG	39.1 nM	179 nM		
UAGAAGUCAGGAUAUCCAUGGCGGCACUUGCGUGGUGGCGUGGAGAAGGGACAUGAGGAUCACCCAUGUAAAGU	53.3 nM	48.5 nM		
GCAGAACAUGAGGAUCACCCAUGUCUCUAAUAUCGAGGAUAUGGGCACGGUAUAUCCGAACCAGAAGGCGAACUGC			272 nM	60 nM
GUGUACAGAGGAUAUACAUGAGCUAGGAAACUAGCAAACUCACAUGAGGAUCACCCAUGUAGAAGGCUGUACAC	264 nM	54.7 nM		
